We go through 11 compounds from ChEMBL document CHEMBL1772955, “Synthesis, metabolic stability and antiviral evaluation of various alkoxyalkyl esters of cidofovir and 9-(S)-[3-hydroxy-2-(phosphonomethoxy)propyl]adenine” (Bioorg Med Chem, 2011).

Structures are written as SMILES.

The nature of data set [1]: Metabolic stability in human liver S9 fraction assessed as compound remaining at 1 uM after 90 mins by HPLC/MS/MS. The data set is classed as ADME, subcellular. The following applies: read-out: Stability. The method, boiled down:
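Liver S9 (human or monkey, 3 mg/mL protein, phosphate buffer) with test article at 1 or 10 μM final, pre-equilibrated about 2 min at 37 °C. Started with 1x NADPH regeneration system, sampled 0-90 min into 1% NH4OH in n-propanol. Held cold ≥48 h, centrifuged, C8 LC (water/isopropanol, 0.1% formic acid) with ESI-MS; 7-ethoxycoumarin as activity control.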

A short description of data set [2]: Selectivity index, ratio of CC50 for human HFF cells to EC50 for Vaccinia virus Copenhagen. The data set is classed as toxicity, cell-based. The following applies: read-out: Ratio CC50/EC50.
Data set [3] has as its system Vaccinia virus. Kind of data set: Antiviral activity against Vaccinia virus Copenhagen infected in human HFF cells after 3 days by plaque reduction assay. The data set is classed as functional, organism-based. The following applies: Orthopoxvirus vaccinia, 72 h.
Data set [4] can be described thus: Selectivity index, ratio of CC50 for human HFF cells to EC50 for Cowpox virus (Brighton Red). The data set is classed as toxicity, cell-based. Particulars: read-out: Ratio CC50/EC50.
Data set [5] concerns HFF. Briefly: Cytotoxicity against human HFF cells assessed as reduction in cell viability after 7 days by neutral red uptake assay. The data set is classed as cell-based. The following applies: 168 h. The method, boiled down:
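Uninfected HFF cells seeded at 2.5×10^4/well and grown 24 h to monolayer. Medium replaced by MEM/2% FBS containing graded compound concentrations; 7 d incubation. Cells stained with 0.01% neutral red, absorbance at 540 nm; CC50 interpolated as 50% viability loss.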

Data set [6] is described as follows: Antiviral activity against Cowpox virus (Brighton Red) infected in human HFF cells after 3 days by plaque reduction assay. The data set is classed as functional, cell-based. The following applies: 72 h.
Data set [7] is described as follows: Selectivity index, ratio of CC50 for african green monkey BSC1 cells to EC50 for Ectromelia virus Moscow. The data set is classed as toxicity, cell-based, BSC-1. The following applies: read-out: Ratio CC50/EC50.
Data set [8] relates to BSC-1. Briefly: (§1) Cytotoxicity against african green monkey BSC1 cells after 2 to 4 hrs by MTS assay. The data set is classed as cell-based. Particulars: chlorocebus aethiops, bsc-1. The method, boiled down: (§2)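 BSC-1 cells (5000 per reaction) mixed with serial compound dilutions in DMEM/2% Fetal Clone II, without virus. At the set time point, MTS reagent added for 2-4 h and OD490 read. Viability taken relative to untreated cells; CC50 from concentration versus % viability plot.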

Data set [9] concerns Ectromelia virus Moscow. Kind of data set: Antiviral activity against Ectromelia virus Moscow infected in african green monkey BSC1 cells after 4 to 5 days by plaque reduction assay. The data set is classed as functional, organism-based. Particulars: BSC-1.
Data set [10] can be described thus: as §1. The data set is classed as cell-based, BSC-1. Particulars: chlorocebus aethiops, BSC1 cells. The gist of the method:
as §2

Data set [11] concerns Liver. Kind of data set: Metabolic stability in human liver S9 fraction assessed as compound degradation at 10 uM after 90 mins by HPLC/MS/MS. The data set is classed as ADME, subcellular. The following applies: s9, 1.5 h. The method, boiled down:
(§3)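 Liver S9 fraction at 3 mg/mL protein in phosphate buffer, test article 1 μM or 10 μM final; 2 min equilibration at 37 °C, then reaction started with 1x NADPH regeneration system. Samples taken from time zero to 90 min into 1% ammonium hydroxide in N-propyl alcohol. Analysed by C8 HPLC with water/isopropyl alcohol (0.1% formic acid) gradient and ESI-MS. 7-Ethoxycoumarin run as positive control.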

Data set [12] concerns Liver. Kind of data set: Metabolic stability in human liver S9 fraction assessed as compound degradation at 1 uM after 90 mins by HPLC/MS/MS. The data set is classed as ADME, subcellular. The following applies: s9, 1.5 h. The method, boiled down: as §3
For data set [13], the system named is Liver. Briefly: Metabolic stability in human liver S9 fraction assessed as compound disappearance at 10 uM after 90 mins by HPLC/MS/MS. The data set is classed as ADME, subcellular. The following applies: s9, 1.5 h. The gist of the method: as §3
The subject of data set [14] is Liver. Briefly: Metabolic stability in human liver S9 fraction assessed as compound disappearance at 1 uM after 90 mins by HPLC/MS/MS. The data set is classed as ADME, subcellular. Particulars: s9, 1.5 h. The gist of the method: as §3
Data set [15] relates to Liver. The data set is classed as ADME, subcellular, Cavia porcellus, S9 fraction. Particulars: guinea pig, s9, 1.5 h, 10 µM.
The subject of data set [16] is Liver. The data set is classed as ADME, subcellular, Cavia porcellus, S9 fraction. Particulars: guinea pig, s9, 1.5 h, 1 µM.
Data set [17] relates to Liver. The data set is classed as ADME, subcellular, S9 fraction. The following applies: rat, s9, 1.5 h, 10 µM.
For data set [18], the system named is Liver. The data set is classed as ADME, subcellular, S9 fraction. The following applies: rat, s9, 1.5 h, 1 µM.

For `Nc1ccn(C[C@@H](CO)OCP(=O)(O)OCCCOCCCCCCCCCCCCCCC2CC2)c(=O)n1`, the remaining at 1.5 h, 1 µM in [1] was determined as 88%. For the same compound, the results for the selectivity ratio in data set [2], in data set [4] and in data set [7] were 187, 112 and 100, respectively. Moreover, the values for the concentration for a half-maximal effect (EC50) in data set [3], in data set [6] and in data set [9] were 300 nM, 500 nM and 740 nM, respectively. The CC50 is 56 µM in data set [5] and 74 µM in data set [8].

Turning to `CC(C)CCCCCCCCCCCCCCOCCOP(=O)(O)CO[C@H](CO)Cn1cnc2c(N)ncnc21`, the selectivity ratio amounted to 250 in data set [2], 250 in [4] and 5960 in data set [7]. In addition, the EC50 in [3], in data set [6] and in [9] was 10 nM throughout. Also, the CC50 in data set [5] worked out at 2.5 µM; in data set [8] it was 59.6 µM.

On to `CCCCCCCCCCCCCCCCCCOC[C@@H](COP(=O)(O)CO[C@H](CO)Cn1ccc(N)nc1=O)OCc1ccccc1`, for which the remaining at 1.5 h, 1 µM in data set [1] is 92.3%. The figures for the selectivity ratio in data set [2], in data set [4] and in data set [7] were 118, 157 and 1100, respectively. For the same compound, the concentration giving a half-maximal response (EC50) in data set [3] stood at 400 nM; in data set [6] it was 300 nM; in data set [9], 30 nM. Besides, the values for the CC50 in data set [5] and in data set [10] were 47 µM and 35 µM, respectively.

On to `C=CCCCCCCCCCCCCCCOCCOP(=O)(O)CO[C@H](CO)Cn1cnc2c(N)ncnc21`, for which the Stability entry in data set [11] and in data set [12] was “Unstable” in each case. Besides, the selectivity ratio in [2] came out at 85; in data set [4], 85; in [7], 7.2. For the same compound, the EC50 in [3] came out at 20 nM; in [6], 20 nM; in [9] it was 320 nM. Besides, the values for the half-maximal cytotoxic concentration (CC50) in data set [5] and in [8] were 1.7 µM and 2.32 µM, respectively.

`CCCCCCCCCCCCCCCCOCCCOP(=O)(O)CO[C@H](CO)Cn1ccc(N)nc1=O` [BRINCIDOFOVIR]: the remaining at 1.5 h, 1 µM in data set [1] stood at 83.3%. Also, the Stability result in data set [13], in [14], in data set [15], in data set [16], in data set [17] and in data set [18] was “Stable” throughout. In addition, the selectivity ratio in data set [2] was determined as 313; in data set [4] it was 125; in data set [7] it was 202. In addition, the cytotoxic concentration (CC50) was 25 µM in data set [5] and 25.3 µM in data set [8]. The concentration for a half-maximal effect (EC50) in [6] amounted to 200 nM; in [9] it was 125 nM.

Consider `CC(C)CCCCCCCCCCCCOCCCOP(=O)(O)CO[C@H](CO)Cn1ccc(N)nc1=O`, for which the selectivity ratio is 123 in [2], 123 in data set [4] and 210 in data set [7]. The EC50 in data set [3] amounted to 300 nM; in [6], 300 nM; in data set [9] it was 390 nM. In addition, the CC50 stood at 37 µM in [5] and 82 µM in data set [8].

`CC(C)CCCCCCCCCCCCCCOCCCOP(=O)(O)CO[C@H](CO)Cn1ccc(N)nc1=O`: the selectivity ratio was found to be 75 in data set [2], 150 in data set [4] and 1810 in data set [7]. Besides, the EC50 came out at 200 nM in [3], 100 nM in [6] and 43 nM in data set [9]. Moreover, the CC50 in data set [5] came out at 15 µM; in data set [8], 78 µM.

For the compound `CC(C)CCCCCCCCCCCCCCOCCCOP(=O)(O)CO[C@H](CO)Cn1cnc2c(N)ncnc21`, the Stability result in data set [11] and in data set [12] was “Stable” throughout. Further, the remaining at 1.5 h, 1 µM in data set [1] is 91.3%. Further, the selectivity ratio in data set [2] worked out at 285; in data set [4] it was 285; in data set [7], 266. Besides, the EC50 in data set [3] stood at 40 nM; in [6], 40 nM; in data set [9] it was 44 nM. In addition, the cytotoxic concentration (CC50) in [5] was 11.4 µM; in data set [8], 11.7 µM.

As for `CCCCCCCCCCCCCCCCOCCOP(=O)(O)CO[C@H](CO)Cn1cnc2c(N)ncnc21`, the selectivity ratio was determined as 156 in data set [2], 156 in data set [4] and 289 in data set [7]. Further, the figures for the EC50 in data set [3], in data set [6] and in [9] were 90 nM, 90 nM and 140 nM, respectively. Further, the half-maximal cytotoxic concentration (CC50) in data set [5] was 14 µM; in [8], 40.5 µM.

Regarding `CC(C)CCCCCCCCCCCOCCCOP(=O)(O)CO[C@H](CO)Cn1ccc(N)nc1=O`, the selectivity ratio came to 44 in data set [2], 55 in [4] and 234 in data set [7]. Besides, the 50% effective concentration (EC50) in data set [3] was determined as 1000 nM; in data set [6], 800 nM; in [9], 350 nM. Moreover, the CC50 amounted to 44 µM in [5] and 82 µM in data set [8].

With `CCCCCCCCCCCCCCCCOCCCOP(=O)(O)CO[C@H](CO)Cn1cnc2c(N)ncnc21`, the Stability entry in data set [11] and in data set [12] was “Stable” throughout. Moreover, the results for the selectivity ratio in [2], in [4] and in data set [7] were 280, 140 and 1280, respectively. In addition, the results for the CC50 in data set [5] and in data set [8] were 2.8 µM and 84.7 µM, respectively. In addition, the EC50 stood at 20 nM in data set [6] and 66 nM in [9].
